proCasp7 act: counter-screen for procaspase-3 activators: activators of human procaspase-7 | 330,000 tested, 0.093% active | AID 463210 | P55210 | activation, % at 8.5 µM | recombinant procaspase-7, Ac-DEVD-pNA absorbance 405 nm; D23A/D198A/D206A triple mutant, cannot self-cleave; scale: DMSO 0, 5 µM enzyme 100;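 active means percent activation above the screen-wide mean plus 3 SD, cut at about 25% in these data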
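Detection: p-Nitroaniline absorbance at 405 nm, read at 0 and 120 min; system: Uncleavable procaspase-7 mutant enzyme; evaluation: % activation from two-timepoint absorbance difference, scaled to controls; times: 1 h enzyme–compound preincubation and 2 h substrate reaction, both 25 °C; buffer or medium: Zinc-free HEPES pH 7.4 with 300 mM NaCl, 0.01% Triton X-100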
PKA-R2B act: activates the human PKA-R2B holoenzyme complex; PKA-R2B holoenzyme dissociation, Cy5-IP20 fluorescence polarization; R2B truncated from residue 108, S112A mutant; 0% DMSO only, 100% 113 µM cGMP; activation, % at 11.4 µM; 340,000 tested, 0.079% active;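 active means activation above a cutoff set at the mean over all compounds plus 3 SD, cut at about 18% in these data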;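 further: higher means more holoenzyme dissociation and a rise in polarization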
proCasp3 act: procaspase-3 (human) activation. recombinant procaspase-3 D3A, Ac-DEVD-pNA absorbance 405 nm. 330,000 tested, 0.11% active. P42574. activation, % at 8.5 µM. AID 463141;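 active means activation above the mean of all tested compounds plus 3 SD, cut at about 21% in these data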
Target sequence (P42574 whole entry D9A/D28A/D175A): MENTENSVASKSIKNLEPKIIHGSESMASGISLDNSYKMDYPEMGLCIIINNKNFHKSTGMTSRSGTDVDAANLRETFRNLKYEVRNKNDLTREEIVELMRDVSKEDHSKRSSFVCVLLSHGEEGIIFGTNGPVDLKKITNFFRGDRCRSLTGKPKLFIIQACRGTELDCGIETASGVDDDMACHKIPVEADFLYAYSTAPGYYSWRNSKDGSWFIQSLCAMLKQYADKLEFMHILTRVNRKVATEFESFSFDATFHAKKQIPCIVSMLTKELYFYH
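Compound: 8.5 µM single point, 0.8% DMSO / Material: Autoprocessing-dead procaspase-3 D3A mutant enzyme / Timing: 1 h preincubation plus 2 h reaction at 25 °C / Medium: Zinc-free HEPES/NaCl buffer with 0.01% Triton X-100 at pH 7.4 / Technique: 405 nm absorbance of p-nitroaniline, reads at 0 and 120 min / Repeats: one well per compound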
PKA-R1A act: PKA-R1A complex activation. 340,000 tested, 0.083% active. activation, % at 11.4 µM. PKA-R1A dissociation, Cy5-IP20 fluorescence polarization; scaled: DMSO 0%, 113 µM cGMP 100%. AID 504707. P00514+P68181;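 active means percent activation above the mean of all tested compounds plus 3 SD, cut at about 19% in these data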;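 further: higher means more PKAc released from R1A so a rise in polarization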
PC3 D3A act: counter-screen for dual procaspase-3/7 activators: human procaspase-3 activation; shares compounds with proCasp7 act; recombinant PC-3 D3A, Ac-DEVD-pNA absorbance 405 nm; aspartates 9, 28, 175 changed to alanine; 100% = enzyme control; activation, % at 8.5 µM; 290 tested, under 10 active; AID 493114;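 active means mean percent activation across triplicates above a set limit taken from the earlier primary procaspase-3 screen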
PC7 dual conf: procaspase-7 (human) activation, dual activator confirmation | 290 tested, under 10 active | shares compounds with proCasp7 act | recombinant procaspase-7, Ac-DEVD-pNA absorbance 405 nm; D23A/D198A/D206A mutant that cannot self-cleave | activation, % at 8.5 µM | AID 493115;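 active means mean activation above a set limit carried over from the earlier primary screen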
A number is an active result. Only some compounds are listed: those with a hit (about 0.29% of all), similar ones and a draw of the others.

`O=C(c1ccccc1F)N(NC(=O)C(O)(c1ccccc1)c1ccccc1)c1ccccc1` gave proCasp7 act inactive, PKA-R2B act inactive, proCasp3 act inactive and PKA-R1A act inactive.
`Cc1cc(C(=O)N/N=C/c2cc(Cl)cc([N+](=O)[O-])c2O)c2ccccc2n1` gave proCasp7 act inactive, PKA-R2B act inactive, proCasp3 act inactive and PKA-R1A act inactive.
O=C(Nc1ccc(Br)cc1)C1CCCN(S(=O)(=O)c2cccnc2)C1 (stereo not given) was read as proCasp7 act inactive, PKA-R2B act inactive, proCasp3 act inactive and PKA-R1A act inactive.
CCOc1ccc2c(c1)C(=NNC(=O)c1ccncc1)c1cc(OCC)ccc1-2 was read as proCasp7 act inactive, PKA-R2B act inactive, proCasp3 act inactive and PKA-R1A act inactive.
`CC(C)C[C@@H](CNCC(=O)[C@H](Cc1ccccc1)NC(=O)c1[nH]cnc1C(=O)N[C@@H](C)CN)NC(=O)c1nc[nH]c1C(=O)N[C@@H](C)C(=O)O` gave PKA-R2B act inactive and PKA-R1A act inactive.
For O=C(Nc1ccc2c(c1)OCO2)c1ccc2c(c1)S(=O)(=O)c1ccccc1C2=O the results were proCasp7 act inactive, PKA-R2B act inactive, proCasp3 act inactive and PKA-R1A act inactive.
For COc1ccc(C2C3=C(CC(C)(C)CC3=O)Nc3c2c(=O)[nH]c(=O)n3Cc2ccccc2)cc1OC (stereo not given) the results were proCasp7 act 25.6, PKA-R2B act inactive, proCasp3 act inactive, PKA-R1A act inactive, PC3 D3A act inactive and PC7 dual conf inactive.
For Cc1ccc2nc(NCc3ccccc3)c(C#N)cc2c1 the results were proCasp7 act 51.7, PKA-R2B act inactive, proCasp3 act inactive, PKA-R1A act inactive, PC3 D3A act inactive and PC7 dual conf inactive.
Screening COc1ccc(N(CC(=O)NCCSc2ccccn2)S(=O)(=O)c2ccc(C)cc2)cc1OC returned proCasp7 act inactive, PKA-R2B act inactive, proCasp3 act inactive and PKA-R1A act inactive.
For O=c1[nH]c(N/N=C/c2ccccc2)nc2ccccc12 the results were proCasp7 act 37.7, PKA-R2B act inactive, proCasp3 act 31.6, PKA-R1A act inactive, PC3 D3A act inactive and PC7 dual conf inactive.
For O=c1[nH]c(N/N=C\c2ccc3c(c2)OCO3)nc2ccccc12 the results were proCasp7 act 27.5, PKA-R2B act inactive, proCasp3 act 24.2, PKA-R1A act inactive, PC3 D3A act inactive and PC7 dual conf inactive.
O=c1c(Cl)c(NCc2ccco2)cnn1C12CC3CC(CC(C3)C1)C2 was read as proCasp7 act inactive, PKA-R2B act inactive, proCasp3 act inactive and PKA-R1A act inactive.
`NS(=O)(=O)c1ccc(NC(=O)/C=C/c2cn(-c3ccccc3)nc2-c2cccc(Cl)c2)cc1` gave proCasp7 act 72.3, PKA-R2B act inactive, proCasp3 act 54.5, PKA-R1A act inactive, PC3 D3A act inactive and PC7 dual conf inactive.
For O=C(c1cccs1)c1ccc(-c2cccs2)s1 the results were proCasp7 act 37.0, PKA-R2B act inactive, proCasp3 act 27.2, PKA-R1A act inactive, PC3 D3A act inactive and PC7 dual conf inactive.
`CCOC(=O)c1nnn(-c2ccc([N+](=O)[O-])cc2)c1C` gave proCasp7 act inactive, PKA-R2B act inactive, proCasp3 act inactive and PKA-R1A act inactive.
Screening COc1ccc(/C=C/C(=O)Oc2ccc(C=O)cc2OC)cc1 returned proCasp7 act inactive, PKA-R2B act inactive, proCasp3 act inactive and PKA-R1A act inactive.
Screening COc1ccc(C2C3=C(CC(C)(C)CC3=O)Nc3c2c(=O)[nH]c(=O)n3Cc2ccccc2)cc1 (stereo not given) returned proCasp7 act 29.2, PKA-R2B act inactive, proCasp3 act inactive, PKA-R1A act inactive, PC3 D3A act inactive and PC7 dual conf inactive.

Screening results as filed in PubChem.
